Assay results: ChEMBL document CHEMBL5724801, “EUbOPEN Chemogenomics Library - Multiplex” (2024)
Values joined by “and” are separate entries in the source; they are usually repeats but may differ in a detail not shown here. Identical values can stand only once.

Tested on: Fibroblast
Assay: Multiplex assay against human fibroblast
Type: toxicity, cell-based
Method in brief: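 Tubulin, mitochondrial-mass and membrane-permeability phenotypes are per cents of healthy-nucleus cells. Cells were gated by CellPathfinder machine learning into Hoechst high-intensity objects or normal cells, normal cells into healthy, pyknosed or fragmented nuclei, and pyknosed cells into mitotic or apoptotic. Before that, live cells stained at seeding with Hoechst33342, BioTracker Green Microtubule Cytoskeleton Dye, MitoTracker Red and Annexin V Alexa Fluor 680 were imaged on a CQ1 microscope at 37°C and 5% CO2 after compound addition.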

[1] = 12 h, 1 µM, compound concentration 1 uM
[2] = 12 h, 10 µM, compound concentration 10 uM
[3] = 24 h, 1 µM, compound concentration 1 uM
[4] = 24 h, 10 µM, compound concentration 10 uM
[5] = 48 h, 1 µM, compound concentration 1 uM
[6] = 48 h, 10 µM, compound concentration 10 uM

Structure (SMILES): CCCCCCNC(=O)Nc1ccc(S(=O)(=O)Nc2ccc(CCNC[C@H](O)COc3ccc(O)cc3)cc2)cc1 [L-755507]
- Population Apoptotic (%) [1]: 40% and 46%
- Population Fragmented Nuclei (%) [1]: 27% and 21%
- Population Healthy Nuclei (%) [1]: 59%
- Population Hoechst High Intensity Objects (%) [1]: 1% and 3%
- Population Membrane Permeable-Phenotype (%) [1]: 3%
- Population Mitochondria Different-Phenotype (%) [1]: 6% and 3%
- Population Mitotic Cells (%) [1]: 60% and 53%
- Population Normal (%) [1]: 98% and 96%
- Population Pyknosed Nuclei (%) [1]: 12% and 19%
- Population Tubulin-Different-Phenotype (%) [1]: 34% and 36%
- Total Cell Count [1]: 198 and 160
- Population Apoptotic (%) [2]: 45% and 42%
- Population Fragmented Nuclei (%) [2]: 17% and 34%
- Population Healthy Nuclei (%) [2]: 72% and 48%
- Population Hoechst High Intensity Objects (%) [2]: 5%
- Population Membrane Permeable-Phenotype (%) [2]: 0% and 1%
- Population Mitochondria Different-Phenotype (%) [2]: 10% and 19%
- Population Mitotic Cells (%) [2]: 54% and 57%
- Population Normal (%) [2]: 94%
- Population Pyknosed Nuclei (%) [2]: 10% and 17%
- Population Tubulin-Different-Phenotype (%) [2]: 47% and 64%
- Total Cell Count [2]: 218 and 172
- Population Apoptotic (%) [3]: 31% and 39%
- Population Fragmented Nuclei (%) [3]: 26%
- Population Healthy Nuclei (%) [3]: 63% and 59%
- Population Hoechst High Intensity Objects (%) [3]: 1% and 2%
- Population Membrane Permeable-Phenotype (%) [3]: 0% and 3%
- Population Mitochondria Different-Phenotype (%) [3]: 3% and 12%
- Population Mitotic Cells (%) [3]: 68% and 60%
- Population Normal (%) [3]: 98% and 97%
- Population Pyknosed Nuclei (%) [3]: 9% and 13%
- Population Tubulin-Different-Phenotype (%) [3]: 27% and 44%
- Total Cell Count [3]: 196 and 176
- Population Apoptotic (%) [4]: 72% and 50%
- Population Fragmented Nuclei (%) [4]: 21% and 38%
- Population Healthy Nuclei (%) [4]: 70% and 51%
- Population Hoechst High Intensity Objects (%) [4]: 8% and 4%
- Population Membrane Permeable-Phenotype (%) [4]: 0% and 3%
- Population Mitochondria Different-Phenotype (%) [4]: 8% and 19%
- Population Mitotic Cells (%) [4]: 27% and 50%
- Population Normal (%) [4]: 91% and 95%
- Population Pyknosed Nuclei (%) [4]: 8% and 9%
- Population Tubulin-Different-Phenotype (%) [4]: 38% and 65%
- Total Cell Count [4]: 232 and 168
- Population Apoptotic (%) [5]: 62% and 53%
- Population Fragmented Nuclei (%) [5]: 28% and 33%
- Population Healthy Nuclei (%) [5]: 63% and 58%
- Population Hoechst High Intensity Objects (%) [5]: 3% and 4%
- Population Membrane Permeable-Phenotype (%) [5]: 0% and 1%
- Population Mitochondria Different-Phenotype (%) [5]: 4% and 6%
- Population Mitotic Cells (%) [5]: 37% and 46%
- Population Normal (%) [5]: 96% and 95%
- Population Pyknosed Nuclei (%) [5]: 8%
- Population Tubulin-Different-Phenotype (%) [5]: 31% and 33%
- Total Cell Count [5]: 201 and 170
- Population Apoptotic (%) [6]: 79% and 71%
- Population Fragmented Nuclei (%) [6]: 19% and 42%
- Population Healthy Nuclei (%) [6]: 69% and 53%
- Population Hoechst High Intensity Objects (%) [6]: 6% and 3%
- Population Membrane Permeable-Phenotype (%) [6]: 1% and 5%
- Population Mitochondria Different-Phenotype (%) [6]: 8% and 11%
- Population Mitotic Cells (%) [6]: 20% and 28%
- Population Normal (%) [6]: 93% and 96%
- Population Pyknosed Nuclei (%) [6]: 10% and 3%
- Population Tubulin-Different-Phenotype (%) [6]: 49% and 55%
- Total Cell Count [6]: 240 and 184

Structure (SMILES): CN1CCN2c3ncccc3Cc3ccccc3C2C1 (configuration not stated) [MIRTAZAPINE]
- Population Apoptotic (%) [1]: 44% and 33%
- Population Fragmented Nuclei (%) [1]: 10% and 24%
- Population Healthy Nuclei (%) [1]: 77% and 47%
- Population Hoechst High Intensity Objects (%) [1]: 3%
- Population Membrane Permeable-Phenotype (%) [1]: 0% and 4%
- Population Mitochondria Different-Phenotype (%) [1]: 6% and 5%
- Population Mitotic Cells (%) [1]: 56% and 66%
- Population Normal (%) [1]: 96%
- Population Pyknosed Nuclei (%) [1]: 12% and 27%
- Population Tubulin-Different-Phenotype (%) [1]: 24% and 45%
- Total Cell Count [1]: 213 and 156
- Population Apoptotic (%) [2]: 44% and 28%
- Population Fragmented Nuclei (%) [2]: 19% and 27%
- Population Healthy Nuclei (%) [2]: 69% and 40%
- Population Hoechst High Intensity Objects (%) [2]: 1% and 6%
- Population Membrane Permeable-Phenotype (%) [2]: 0% and 16%
- Population Mitochondria Different-Phenotype (%) [2]: 8% and 7%
- Population Mitotic Cells (%) [2]: 55% and 71%
- Population Normal (%) [2]: 98% and 93%
- Population Tubulin-Different-Phenotype (%) [2]: 30% and 60%
- Total Cell Count [2]: 168 and 140
- Population Apoptotic (%) [3]: 47% and 48%
- Population Healthy Nuclei (%) [3]: 82% and 50%
- Population Hoechst High Intensity Objects (%) [3]: 5% and 0%
- Population Membrane Permeable-Phenotype (%) [3]: 0% and 10%
- Population Mitochondria Different-Phenotype (%) [3]: 5% and 10%
- Population Mitotic Cells (%) [3]: 52% and 51%
- Population Normal (%) [3]: 94% and 99%
- Population Pyknosed Nuclei (%) [3]: 10% and 23%
- Population Tubulin-Different-Phenotype (%) [3]: 31% and 36%
- Total Cell Count [3]: 201 and 153
- Population Apoptotic (%) [4]: 50% and 46%
- Population Fragmented Nuclei (%) [4]: 19% and 29%
- Population Healthy Nuclei (%) [4]: 72% and 46%
- Population Hoechst High Intensity Objects (%) [4]: 4% and 5%
- Population Membrane Permeable-Phenotype (%) [4]: 0% and 15%
- Population Mitochondria Different-Phenotype (%) [4]: 9% and 1%
- Population Mitotic Cells (%) [4]: 50% and 53%
- Population Normal (%) [4]: 95% and 94%
- Population Tubulin-Different-Phenotype (%) [4]: 30% and 68%
- Total Cell Count [4]: 186 and 136
- Population Apoptotic (%) [5]: 60% and 50%
- Population Fragmented Nuclei (%) [5]: 15% and 36%
- Population Healthy Nuclei (%) [5]: 73% and 45%
- Population Hoechst High Intensity Objects (%) [5]: 7% and 2%
- Population Membrane Permeable-Phenotype (%) [5]: 0% and 11%
- Population Mitochondria Different-Phenotype (%) [5]: 4% and 12%
- Population Mitotic Cells (%) [5]: 39% and 50%
- Population Normal (%) [5]: 92% and 97%
- Population Pyknosed Nuclei (%) [5]: 11% and 17%
- Population Tubulin-Different-Phenotype (%) [5]: 31% and 56%
- Total Cell Count [5]: 213 and 161
- Population Apoptotic (%) [6]: 66% and 33%
- Population Fragmented Nuclei (%) [6]: 17% and 46%
- Population Healthy Nuclei (%) [6]: 73% and 41%
- Population Hoechst High Intensity Objects (%) [6]: 5% and 2%
- Population Membrane Permeable-Phenotype (%) [6]: 0% and 8%
- Population Mitochondria Different-Phenotype (%) [6]: 9% and 2%
- Population Mitotic Cells (%) [6]: 33% and 66%
- Population Normal (%) [6]: 94% and 97%
- Population Pyknosed Nuclei (%) [6]: 9% and 12%
- Population Tubulin-Different-Phenotype (%) [6]: 36% and 60%
- Total Cell Count [6]: 176 and 120

Structure (SMILES): O=C(O)c1cc2ccccc2c(Cc2c(O)c(C(=O)O)cc3ccccc23)c1O [PAMOIC ACID]
- Population Apoptotic (%) [1]: 54% and 32%
- Population Fragmented Nuclei (%) [1]: 10% and 23%
- Population Healthy Nuclei (%) [1]: 81% and 56%
- Population Hoechst High Intensity Objects (%) [1]: 2% and 6%
- Population Membrane Permeable-Phenotype (%) [1]: 0% and 6%
- Population Mitochondria Different-Phenotype (%) [1]: 2% and 8%
- Population Mitotic Cells (%) [1]: 45% and 67%
- Population Normal (%) [1]: 97% and 93%
- Population Pyknosed Nuclei (%) [1]: 7% and 19%
- Population Tubulin-Different-Phenotype (%) [1]: 20% and 34%
- Total Cell Count [1]: 147 and 154
- Population Apoptotic (%) [2]: 40% and 37%
- Population Healthy Nuclei (%) [2]: 80% and 51%
- Population Hoechst High Intensity Objects (%) [2]: 4%
- Population Membrane Permeable-Phenotype (%) [2]: 1% and 3%
- Population Mitochondria Different-Phenotype (%) [2]: 5% and 3%
- Population Mitotic Cells (%) [2]: 60% and 62%
- Population Normal (%) [2]: 95%
- Population Pyknosed Nuclei (%) [2]: 11% and 24%
- Population Tubulin-Different-Phenotype (%) [2]: 23% and 51%
- Total Cell Count [2]: 132 and 156
- Population Apoptotic (%) [3]: 33% and 32%
- Population Fragmented Nuclei (%) [3]: 10% and 23%
- Population Healthy Nuclei (%) [3]: 86% and 58%
- Population Hoechst High Intensity Objects (%) [3]: 3% and 6%
- Population Membrane Permeable-Phenotype (%) [3]: 0% and 9%
- Population Mitochondria Different-Phenotype (%) [3]: 2% and 11%
- Population Mitotic Cells (%) [3]: 66% and 68%
- Population Normal (%) [3]: 96% and 93%
- Population Tubulin-Different-Phenotype (%) [3]: 17% and 39%
- Total Cell Count [3]: 156 and 147
- Population Apoptotic (%) [4]: 50% and 40%
- Population Healthy Nuclei (%) [4]: 77% and 52%
- Population Hoechst High Intensity Objects (%) [4]: 2% and 5%
- Population Membrane Permeable-Phenotype (%) [4]: 1% and 3%
- Population Mitochondria Different-Phenotype (%) [4]: 1% and 5%
- Population Mitotic Cells (%) [4]: 50% and 59%
- Population Normal (%) [4]: 97% and 94%
- Population Pyknosed Nuclei (%) [4]: 13%
- Population Tubulin-Different-Phenotype (%) [4]: 20% and 39%
- Total Cell Count [4]: 138 and 170
- Population Apoptotic (%) [5]: 25% and 38%
- Population Fragmented Nuclei (%) [5]: 12% and 23%
- Population Healthy Nuclei (%) [5]: 79% and 58%
- Population Hoechst High Intensity Objects (%) [5]: 4% and 3%
- Population Membrane Permeable-Phenotype (%) [5]: 0% and 9%
- Population Mitochondria Different-Phenotype (%) [5]: 2% and 8%
- Population Mitotic Cells (%) [5]: 75% and 61%
- Population Normal (%) [5]: 95% and 96%
- Population Pyknosed Nuclei (%) [5]: 8% and 17%
- Population Tubulin-Different-Phenotype (%) [5]: 23% and 44%
- Total Cell Count [5]: 155 and 152
- Population Apoptotic (%) [6]: 50% and 60%
- Population Fragmented Nuclei (%) [6]: 19% and 32%
- Population Healthy Nuclei (%) [6]: 72% and 60%
- Population Hoechst High Intensity Objects (%) [6]: 5% and 3%
- Population Membrane Permeable-Phenotype (%) [6]: 2% and 3%
- Population Mitochondria Different-Phenotype (%) [6]: 5% and 1%
- Population Mitotic Cells (%) [6]: 50% and 40%
- Population Normal (%) [6]: 94% and 96%
- Population Pyknosed Nuclei (%) [6]: 7% and 6%
- Population Tubulin-Different-Phenotype (%) [6]: 29% and 28%
- Total Cell Count [6]: 136 and 156
